Biological target: Poly(ADP-ribose) glycohydrolase (Rattus norvegicus, UniProt Q9QYM2)
Assay: Inhibition of rat testis GST-tagged PARG catalytic activity after 30 mins using [32P]poly(ADP-ribose) by radioassay
Summary of the method: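 Recombinant rat PARG (from testis cDNA) expressed in E. coli as GST fusion (GST-RPG, 136 kDa), 15 ng per reaction. Compound in DMSO added to 4 μM [32P]poly(ADP-ribose) in 20 mM potassium phosphate pH 7.5, 50 mM KCl, 10 mM 2-mercaptoethanol; 37 °C, 30 min; stopped with 1% SDS (final). PEI-cellulose TLC (0.1 M LiCl/3 M AcOH/3 M urea), imaging-plate radioactivity; activity from fraction of degradation products.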

Poly(ADP-ribose) glycohydrolase, sequence (Q9QYM2 whole entry): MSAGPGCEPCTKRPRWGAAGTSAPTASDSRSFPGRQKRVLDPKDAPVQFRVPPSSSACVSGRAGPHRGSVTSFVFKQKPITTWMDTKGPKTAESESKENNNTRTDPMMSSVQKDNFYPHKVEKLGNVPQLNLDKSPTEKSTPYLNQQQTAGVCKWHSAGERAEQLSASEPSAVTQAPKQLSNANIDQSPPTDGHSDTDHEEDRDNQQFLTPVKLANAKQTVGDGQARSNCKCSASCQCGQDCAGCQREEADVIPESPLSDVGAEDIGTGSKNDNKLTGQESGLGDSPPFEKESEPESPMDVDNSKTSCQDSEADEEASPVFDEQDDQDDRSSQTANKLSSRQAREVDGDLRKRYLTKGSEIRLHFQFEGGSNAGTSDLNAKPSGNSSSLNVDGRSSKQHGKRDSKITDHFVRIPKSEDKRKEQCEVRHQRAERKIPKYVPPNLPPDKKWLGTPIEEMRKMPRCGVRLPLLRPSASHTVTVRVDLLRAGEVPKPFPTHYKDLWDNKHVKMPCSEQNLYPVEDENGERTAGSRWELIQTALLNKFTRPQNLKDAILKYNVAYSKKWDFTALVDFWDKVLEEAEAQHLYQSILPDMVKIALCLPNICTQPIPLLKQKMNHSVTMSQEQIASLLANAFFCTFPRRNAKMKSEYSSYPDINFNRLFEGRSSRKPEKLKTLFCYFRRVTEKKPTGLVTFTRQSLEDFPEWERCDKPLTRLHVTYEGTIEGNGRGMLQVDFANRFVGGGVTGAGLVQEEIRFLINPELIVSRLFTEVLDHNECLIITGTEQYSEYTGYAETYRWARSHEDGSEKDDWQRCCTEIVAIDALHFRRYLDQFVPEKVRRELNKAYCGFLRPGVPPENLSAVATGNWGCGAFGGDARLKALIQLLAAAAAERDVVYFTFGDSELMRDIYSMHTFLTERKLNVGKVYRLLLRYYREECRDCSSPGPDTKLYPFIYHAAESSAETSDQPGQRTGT

| Structure (SMILES) | IC50 [µM] |
| --- | --- |
| O=C(CCCC(=O)N/N=C/c1ccc(O)c(O)c1O)N/N=C/c1ccc(O)c(O)c1O | 13.9 |
| O=C(N/N=C/c1cccc(O)c1O)c1ccc(C(=O)N/N=C/c2cccc(O)c2O)cc1 | > 75 |
| O=C(N/N=C/c1ccc(O)cc1O)c1ccc(C(=O)N/N=C/c2ccc(O)cc2O)cc1 | > 75 |
| O=C(N/N=C/c1ccc(O)c(O)c1)c1ccc(C(=O)N/N=C/c2ccc(O)c(O)c2)cc1 | > 75 |
| O=C(N/N=C/c1ccc(O)c(O)c1O)c1ccc(C(=O)N/N=C/c2ccc(O)c(O)c2O)cc1 | 1 |
| O=C(N/N=C/c1cc(O)c(O)c(O)c1)c1ccc(C(=O)N/N=C/c2cc(O)c(O)c(O)c2)cc1 | 2.1 |
| O=C(N/N=C/c1c(O)cc(O)cc1O)c1ccc(C(=O)N/N=C/c2c(O)cc(O)cc2O)cc1 | 9.9 |
| O=C(N/N=C/c1cccc(O)c1O)c1cccc(C(=O)N/N=C/c2cccc(O)c2O)c1 | 14.8 |
| O=C(N/N=C/c1ccc(O)cc1O)c1cccc(C(=O)N/N=C/c2ccc(O)cc2O)c1 | 40.1 |
| O=C(N/N=C/c1ccc(O)c(O)c1)c1cccc(C(=O)N/N=C/c2ccc(O)c(O)c2)c1 | 19.2 |
| O=C(N/N=C/c1ccc(O)c(O)c1O)c1cccc(C(=O)N/N=C/c2ccc(O)c(O)c2O)c1 | 3.1 |
| O=C(N/N=C/c1cc(O)c(O)c(O)c1)c1cccc(C(=O)N/N=C/c2cc(O)c(O)c(O)c2)c1 | 3.2 |
| O=C(N/N=C/c1c(O)cc(O)cc1O)c1cccc(C(=O)N/N=C/c2c(O)cc(O)cc2O)c1 | 18.8 |
| O=C(N/N=C/c1ccc(O)c(O)c1O)C(=O)N/N=C/c1ccc(O)c(O)c1O | 3.1 |
| O=C(N/N=C/c1cc(O)c(O)c(O)c1)C(=O)N/N=C/c1cc(O)c(O)c(O)c1 | 2.8 |
| O=C(CC(=O)N/N=C/c1ccc(O)c(O)c1O)N/N=C/c1ccc(O)c(O)c1O | 1.6 |
| O=C(CC(=O)N/N=C/c1cc(O)c(O)c(O)c1)N/N=C/c1cc(O)c(O)c(O)c1 | 15.4 |
| O=C(CCC(=O)N/N=C/c1ccc(O)c(O)c1O)N/N=C/c1ccc(O)c(O)c1O | 9.8 |
| O=C(CCC(=O)N/N=C/c1cc(O)c(O)c(O)c1)N/N=C/c1cc(O)c(O)c(O)c1 | 8.2 |
| O=C(CCCC(=O)N/N=C/c1cc(O)c(O)c(O)c1)N/N=C/c1cc(O)c(O)c(O)c1 | 27.4 |
| O=C(O[C@H]1[C@H](O)[C@@H](CO)OC(O)[C@@H]1O)c1cc(O)c(O)c(O)c1 (stereo partly drawn) | 0.95 |
| O=C(O)CCN1C(=O)/C(=C2\C(=O)c3cc(Br)ccc3N2Cc2c(Cl)cccc2Cl)SC1=S | 2.9 |
| Nc1ncnc2c1ncn2[C@@H]1O[C@H](CO[P@](=O)(O)O[P@@](=O)(O)OC[C@H]2NC[C@H](O)[C@@H]2O)[C@@H](O)[C@H]1O [ADENOSINE DIPHOSPHATE (HYDROXYMETHYL)PYRROLIDINEDIOL] | 0.1 |

Reference: ChEMBL document CHEMBL3351371, “Design and synthesis of phenolic hydrazide hydrazones as potent poly(ADP-ribose) glycohydrolase (PARG) inhibitors” (Bioorg Med Chem Lett, 2014)
